From the RNAGym collection of RNA variant scans (doi:10.1126/science.aae0568)
Variants at the floor of the assay were thinned out.

B1: tRNA (parent)
chain: GUUCCGUUGGCGUAAUGGUAACGCGUCUCCCUCCUAAGGAGAAGACUGCGGGUUCGAGUCCCGUACGGAACG

Variants of: B1
Assay: yeast fitness relative to wild type (ratio to wild type); higher = fitter; tRNA-Arg(CCU), competitive growth, 37 C, YPD
Method in brief: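 Start and end populations of a pooled competition were compared by 100-nucleotide paired-end sequencing of gene amplicons. The Saccharomyces cerevisiae strains carried tRNA-Arg(CCU) gene variants at the native genomic locus, synthesised with a 3% per-site mutation rate at 69 sites, and competed in YPD at 37°C for 24 hours in six parallel replicates. Darwinian fitness relative to wild type was based on the change in genotype frequencies. Genotypes required ≥ 100 starting reads, and estimates < 0.5 were set to 0.5.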

**Q.** Which yeast fitness does the source give for GUUCCGUUGGCGUAAUGCUAACGCGACUCCCUCCUAAGGAGAAGACUGCGGGCUCGAGUCCCGUACGGAACG [G18C U26A U53C] here?
**A.** The yeast fitness was 0.549.

**Q.** With GUUCCGUUGGCGUAAUGGAAACGCGUCUCCCUCCUAUGGAGAGGACUGCGGGUUCGGGUCCCGUACGGAACG [U19A A37U A43G A57G] as the variant, how does the yeast fitness read?
**A.** The yeast fitness was 0.594.

**Q.** With GUUCCGUUGGCGUAAUGGAAGCGCGUUUCCCUUCUAAGGAGAAGACUGCGGGUUCGAGUCCCGUACCGAACG [U19A A21G C27U C33U G67C] as the variant, how does the yeast fitness read?
**A.** The yeast fitness was at most 0.5.

**Q.** With GUUCCGUUGGCGUAAUGGAAACGCGUCUCCCUCCUUAGGAGAAGACUGCUGGUUCGAGUCUCGUACGGAACG [U19A A36U G50U C61U] as the variant, how does the yeast fitness read?
**A.** Its yeast fitness is at most 0.5.

**Q.** For GUUCCGUUGGCGUAAUGCUAACGCGUCUCCCUCCUAAGGAGAAGACUACGGGGUCGAGUCCCGUACGGAACG [G18C G48A U53G], which yeast fitness is on record?
**A.** The yeast fitness was at most 0.5.

**Q.** Which yeast fitness does the source give for GUUCCGUUGGCGUAAUGGAAUCGCGUCUCCCUCCUAAGGAGAAGACUGCGGGUUCGAGUCCCGUACGGAACG [U19A A21U] here?
**A.** Its yeast fitness is 0.854.

**Q.** For GUUCCGUUGGCGUAAUGGAAAUGCGUCUCCCCCCUAAGGAGAAGACUGCGGGUUCGAGUGCCGUACGGAACG [U19A C22U U32C C60G], which yeast fitness is on record?
**A.** Its yeast fitness is at most 0.5.

**Q.** With GUUCCGUUGGCGUAAUGGAAACGGGUUUCACUCCUAAGGAGAAGACUGCGGGUUCGAGUCCCGAACGGACCG [U19A C24G C27U C30A U64A A70C] as the variant, how does the yeast fitness read?
**A.** Its yeast fitness is at most 0.5.

**Q.** For GUUCCGUUGGCGUAAUGCAAACGCGUCUCCCUCCUUAGGAGAAGACUGCGGGUUCGAGUCCCGUACGGAACG [G18C U19A A36U], which yeast fitness is on record?
**A.** The yeast fitness was at most 0.5.

**Q.** For GUUCCGUUGGCGUAAUGGAAACGGGUCUCCCUGGUAAGGAGAAGACUGCGGGUUCGAGUCCCGUACGGAACG [U19A C24G C33G C34G], which yeast fitness is on record?
**A.** The yeast fitness was 0.528.

**Q.** Which yeast fitness does the source give for GUUCCGUUGGCGUAAUGGAACCGCCUCUCCGUUCUAAGGAGAAGACUGCGGGUUCGAGUCCCGUACAGAACG [U19A A21C G25C C31G C33U G67A] here?
**A.** Its yeast fitness is at most 0.5.

**Q.** With GUUCCGUUGGCGUAAUGCUAACGCGUCCCCCUCCUAAGGAGAAGACUGCGGGUUCGAGUCCCGUACGGAACG [G18C U28C] as the variant, how does the yeast fitness read?
**A.** The yeast fitness was 0.663.

**Q.** With GUUCCGUUGGCGUAAUGCUAACGCGUCUCCCUCCGAAGGACAAGACUGCGGGUUCAAGUCCCGUGUGGAACG [G18C U35G G41C G56A A65G C66U] as the variant, how does the yeast fitness read?
**A.** The yeast fitness was at most 0.5.

**Q.** Which yeast fitness does the source give for GUUCCGUUGGCGUAAUGGAAAGGCGUCUCCCUCUUAAGGAGGGGACUGCGAGUUCGAGUCCCGUACGGAUCG [U19A C22G C34U A42G A43G G51A A70U] here?
**A.** Its yeast fitness is at most 0.5.

**Q.** With GUUCCGUUGGCGUAAUGGAAAGCCGUCUCGCUCAUAAGGAGAAGACUGCGGGUUUGAGUCCCGUACGGAACG [U19A C22G G23C C30G C34A C55U] as the variant, how does the yeast fitness read?
**A.** Its yeast fitness is at most 0.5.

**Q.** Which yeast fitness does the source give for GUUCCGUUGGCGUAAUGCUAACGCGUCUCCCUCCUAAGGAGAAGACAGCGGGUUCGAGUCCCGUACGGAACG [G18C U47A] here?
**A.** Its yeast fitness is 0.553.

**Q.** Which yeast fitness does the source give for GUUCCGUUGGCGUAAUGGAAACGCGUCUCCCUCCUAAGGAGGAGACCGCGGGUUCGAGUCCCGUACGGAACG [U19A A42G U47C] here?
**A.** Its yeast fitness is at most 0.5.

**Q.** For GUUCCGUUGGCGUAAUGCUAACGCGUCUCCCUCCUAAGGAGAAGACUGCGGGUUCGAGUCCCAUACGGAACG [G18C G63A], which yeast fitness is on record?
**A.** Its yeast fitness is 0.535.

**Q.** With GUUCCGUUGGCGUAAUGUUAACGCGUCUCCCUCCUAAGGAGAAGUCUGCGGGUUCGAGCCCCGUACGGAACG [G18U A45U U59C] as the variant, how does the yeast fitness read?
**A.** Its yeast fitness is 0.542.

**Q.** Which yeast fitness does the source give for GUUCCGUUGGCGUAAUGCUAACGCGUCUCCCUCCAAAGGAGAAGCCUACGGGUUCGAGUCCCGUACGGAACG [G18C U35A A45C G48A] here?
**A.** The yeast fitness was at most 0.5.

**Q.** Which yeast fitness does the source give for GUUCCGUUGGCGUAAUGGAAACGCGUCUCCCUCCUAAGGAGAAGACUGCGGGUUCGAGUCCCGUACGGACCG [U19A A70C] here?
**A.** The yeast fitness was 1.03.

**Q.** Which yeast fitness does the source give for GUUCCGUUGGCGUAAUGGAAACGCGUCUCCCUCCUAAGGAGAAGACUGCGGGUUCGAGUCCCGUACGGAUCG [U19A A70U] here?
**A.** Its yeast fitness is 1.03.

**Q.** Which yeast fitness does the source give for GUUCCGUUGGCGUAAUGCCAACGCGUCUCCCUCCUAAGGAGAAGACUGCGGGUUCGAGUCCCGUACGGAACG [G18C U19C] here?
**A.** Its yeast fitness is 0.587.

**Q.** Which yeast fitness does the source give for GUUCCGUUGGCGUAAUGGAAAUGCGUCUCCCUCCUAAGGUGAAGACUGCGCGUUCGAGUCCCGUAUGGAGCG [U19A C22U A40U G51C C66U A70G] here?
**A.** The yeast fitness was at most 0.5.

**Q.** With GUUCCGUUGGCGUAAUGCUAACGCGUCGCCCUCCUCACGAGAAGACUGCGGGUUCGAGUCCCGUACGGAACG [G18C U28G A36C G38C] as the variant, how does the yeast fitness read?
**A.** Its yeast fitness is at most 0.5.

**Q.** For GUUCCGUUGGCGUAAUGGAAACGAGUCUCCGUCCUAAGGAGAAGACUGCGGGUUCGAGUCCCGUACGCAACG [U19A C24A C31G G68C], which yeast fitness is on record?
**A.** Its yeast fitness is at most 0.5.

**Q.** For GUUCCGUUGGCGUAAUGCUAACGCGUCUCCCUCCUAAGGAGAAGACUGCGGAUUCGUGUCCCGUCCGGAACG [G18C G52A A57U A65C], which yeast fitness is on record?
**A.** The yeast fitness was at most 0.5.

**Q.** For GUUCCGUUGGCGUAAUGUUAACGCGACUCCCUCCUAAGGAGAAGACUGUCGGUUCGAGUCCCGUACGGAACG [G18U U26A C49U G50C], which yeast fitness is on record?
**A.** Its yeast fitness is at most 0.5.

**Q.** For GUUCCGUUGGCGUAAUGGAAAGGCGUCUCCCUCCUAAGGAGAAGACUGCGGGUUCGAGUCCCGUACGGAACG [U19A C22G], which yeast fitness is on record?
**A.** Its yeast fitness is 0.919.

**Q.** With GUUCCGUUGGCGUAAUGUUAACGCGUCUCUCUCCUAAGGAGAAGACUGGGGGUUCGAGUCCCGUACGGAACG [G18U C30U C49G] as the variant, how does the yeast fitness read?
**A.** The yeast fitness was at most 0.5.

**Q.** With GUUCCGUUGGCGUAAUGGAAACGCGUCUCCCUCCUACGGAGAAGACUGGGGGUUCGAGUCCCGUACGGAACG [U19A A37C C49G] as the variant, how does the yeast fitness read?
**A.** Its yeast fitness is 0.501.

**Q.** Which yeast fitness does the source give for GUUCCGUUGGCGUAAUGGAAAGGCGUCUCCCUCCUAAGGAGAAGUCUGUGGGUUCGAGUCCCGAACGGAACG [U19A C22G A45U C49U U64A] here?
**A.** The yeast fitness was at most 0.5.

**Q.** Which yeast fitness does the source give for GUUCCGUUGGCGUAAUGUUAACGCGUCUCCCUCCUAAGAAGAAGACUGCGGGUUCGAGUCCCGUACGGAACG [G18U G39A] here?
**A.** Its yeast fitness is 0.594.

**Q.** With GUUCCGUUGGCGUAAUGCGAACGCGUUUCCCUCCUAAGGAGAUGACUGCGGGUUCGAGUCCCGUUCGGAACG [G18C U19G C27U A43U A65U] as the variant, how does the yeast fitness read?
**A.** The yeast fitness was at most 0.5.

**Q.** For GUUCCGUUGGCGUAAUGCUAACGCGUCUCCCUCCUAAGGAGAAGACUGCGGGCUCGAGUCUCGUACGGAACG [G18C U53C C61U], which yeast fitness is on record?
**A.** The yeast fitness was at most 0.5.

**Q.** For GUUCCGUUGGCGUAAUGGAAGCGCGUUUCCCUUCUAAGGAGAAGACUGCGGGUUCGAGUCCCGUACGGAACG [U19A A21G C27U C33U], which yeast fitness is on record?
**A.** The yeast fitness was at most 0.5.

**Q.** For GUUCCGUUGGCGUAAUGGAAACGGGUCUCCCUCCUAAGGAGAAGACUGCGGGUUCGAGUCCCGUACGGAACG [U19A C24G], which yeast fitness is on record?
**A.** Its yeast fitness is 0.633.
